Results from paper PMC6939458 (Cancer cell, 2019).
Where “and” joins values, the source holds several entries; their conditions need not be identical. Equal values may be shown once.

Tests used:
[1] = molecular target: MAX/MAX homodimer (Homo sapiens, UniProt P61244); assay: EMSA, MAX/MAX homodimer binding to E-box DNA; assay type: biochemical
[2] = molecular target: MYC/MAX interaction (Homo sapiens, UniProt P01106); assay: Co-immunoprecipitation and proximity ligation assay in PC3 cells; assay type: cell-based; settings: 6 μM
Chain of MYC/MAX interaction (P01106 16-454): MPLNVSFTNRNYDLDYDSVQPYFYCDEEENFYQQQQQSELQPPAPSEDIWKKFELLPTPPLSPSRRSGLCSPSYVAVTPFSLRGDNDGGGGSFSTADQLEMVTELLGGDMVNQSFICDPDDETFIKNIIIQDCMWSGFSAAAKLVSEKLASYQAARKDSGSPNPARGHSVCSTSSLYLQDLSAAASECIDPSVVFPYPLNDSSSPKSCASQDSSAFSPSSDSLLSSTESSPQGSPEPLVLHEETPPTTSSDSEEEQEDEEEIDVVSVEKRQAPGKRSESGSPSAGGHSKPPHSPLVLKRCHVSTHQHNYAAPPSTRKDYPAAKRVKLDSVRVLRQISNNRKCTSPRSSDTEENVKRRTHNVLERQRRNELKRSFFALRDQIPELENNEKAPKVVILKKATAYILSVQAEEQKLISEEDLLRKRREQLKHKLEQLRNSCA
How it was run: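 For PLA, PC3 or PC3 T58A cells were grown in chamber slides and treated for 1 to 2 hr, then fixed in 4% PFA and permeabilised with 0.5% Triton-X. PLA signals per cell were counted by image analysis. For co-IP, cells were lysed in 20 mM Tris-HCl pH 8.0, 100 mM NaCl, 1 mM EDTA and 0.5% NP-40. Pellets were enzymatically sheared for 90 min at 4 °C and precipitates were analysed by western blot.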

[3] = system: 468 kinases, including GSK3β; assay: KINOMEscan kinome screen; assay type: binding; settings: 6 μM
[4] = system: pheochromocytoma PC12 cells; assay: Cell viability, PC12 cells; assay type: cell-based; settings: PC12, does not require MYC/MAX dimer for proliferation
How it was run: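 PC12 cells were grown in F-12K with 2% heat-inactivated FBS and 12.5% horse serum. They were seeded at 1000 to 5000 cells per well in 96-well plates and treated for 2 to 7 days. Read-out was viable-cell count or MTS absorbance at 490 nm.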

[5] = system: MYC transcriptional activity (E-box-luciferase); assay: E-box luciferase reporter assay in vitro; assay type: cell-based
How it was run: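 MycCaP cells stably carrying either MYC E-box-luciferase reporter or control mCherry-P2A-luciferase vector plated 10000 cells/well. Serial dilution of test compound added the next day; luminescence read by Steady-Glo after 4 hr treatment.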

[6] = system: γ-H2AX; assay: γ-H2AX staining; assay type: cell-based, human; settings: 10 μM, 24-hour treatment
How it was run: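 PC3 cells were fixed in 4% PFA and permeabilised with 0.5% Triton-X. They were then stained with anti-phospho-histone H2A.X (Ser139) antibody at 1:1000.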

[7] = Pharmacokinetics of 361 in C57BL/6 mice; assay type: in vivo; settings: male, C57BL/6, mouse, plasma, 50 mg/kg

Chain of MAX/MAX homodimer (P61244 whole entry): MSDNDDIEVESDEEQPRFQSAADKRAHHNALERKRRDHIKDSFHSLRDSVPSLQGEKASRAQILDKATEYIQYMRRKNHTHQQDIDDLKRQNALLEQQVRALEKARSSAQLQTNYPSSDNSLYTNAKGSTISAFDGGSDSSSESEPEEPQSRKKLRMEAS

## Cn1nc(C(F)(F)F)cc1-c1ccc(OCc2ccc(Cl)cc2)c(-c2cc(C(F)(F)F)cc(C(F)(F)F)c2)c1O [Compound 361, 6-((4-chlorobenzyl)oxy)-3-(1-methyl-3-(trifluoromethyl)-1H-pyrazol-5-yl)-3’,5’-bis(trifluoromethyl)-[1,1’-biphenyl]-2-ol]
[1]
  MAX/MAX homodimer binding to E-box DNA: but not the closely related MAX/MAX homodimer
[2]; MYCT58A-expressing PC3 cells
  MYCT58A/MAX interactions (PLA): disrupted
[2]; PC3 cells, 1 hr
  MYC/MAX interaction by co-IP and PLA: disruption of the MYC/MAX interaction
[3]
  kinome screen result: negative
[4]
  effect on cell viability: little effect
[5]
  E-box-luciferase versus CMV-luciferase activity in vitro: selectively inhibited E-box-luciferase but not CMV-luciferase activity
[6]
  induction of γ-H2AX: did not observe induction
[7]; ip
  Cmax: 27200 ng/mL and 46 µM
  concentration at 24 hr: 12700 ng/mL and 21 µM
  half-life: 44 h
[7]; po
  Cmax: 13900 ng/mL and 23 µM
  concentration at 24 hr: 9 µM and 5280 ng/mL
  half-life: 20 h
